System: Fibroblast
Test: Multiplex assay against human fibroblast
Type: toxicity, cell-based
Procedure, shortened: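 Per cents of healthy-nucleus cells form the tubulin, mitochondrial-mass and membrane-permeability phenotype values. Live cells were stained at seeding with Hoechst33342, BioTracker Green Microtubule Cytoskeleton Dye, MitoTracker Red and Annexin V Alexa Fluor 680. After compound addition they were imaged on a CQ1 microscope at 37°C and 5% CO2, and CellPathfinder machine-learning gating split them into Hoechst high-intensity objects or normal cells, normal cells into healthy, pyknosed or fragmented nuclei, and pyknosed cells into mitotic or apoptotic.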

[1] = 12 h, 1 µM, compound concentration 1 uM, replicate 1
[2] = 12 h, 1 µM, compound concentration 1 uM, replicate 2
[3] = 12 h, 10 µM, compound concentration 10 uM, replicate 1
[4] = 12 h, 10 µM, compound concentration 10 uM, replicate 2
[5] = 24 h, 1 µM, compound concentration 1 uM, replicate 1
[6] = 24 h, 1 µM, compound concentration 1 uM, replicate 2
[7] = 24 h, 10 µM, compound concentration 10 uM, replicate 1
[8] = 24 h, 10 µM, compound concentration 10 uM, replicate 2
[9] = 48 h, 1 µM, compound concentration 1 uM, replicate 1
[10] = 48 h, 1 µM, compound concentration 1 uM, replicate 2
[11] = 48 h, 10 µM, compound concentration 10 uM, replicate 1
[12] = 48 h, 10 µM, compound concentration 10 uM, replicate 2

CC(C)Oc1ccccc1C(=O)Nc1ccccc1C(=O)Nc1cccc(S(=O)(=O)C(F)(F)F)c1
Population Apoptotic (%) [1]: 75%
Population Fragmented Nuclei (%) [1]: 23%
Population Healthy Nuclei (%) [1]: 49%
Population Hoechst High Intensity Objects (%) [1]: 14%
Population Membrane Permeable-Phenotype (%) [1]: 16%
Population Mitochondria Different-Phenotype (%) [1]: 22%
Population Mitotic Cells (%) [1]: 25%
Population Normal (%) [1]: 85%
Population Pyknosed Nuclei (%) [1]: 26%
Population Tubulin-Different-Phenotype (%) [1]: 62%
Total Cell Count [1]: 158
Population Apoptotic (%) [2]: 33%
Population Fragmented Nuclei (%) [2]: 20%
Population Healthy Nuclei (%) [2]: 74%
Population Hoechst High Intensity Objects (%) [2]: 5%
Population Membrane Permeable-Phenotype (%) [2]: 10%
Population Mitochondria Different-Phenotype (%) [2]: 45%
Population Mitotic Cells (%) [2]: 66%
Population Normal (%) [2]: 94%
Population Pyknosed Nuclei (%) [2]: 6%
Population Tubulin-Different-Phenotype (%) [2]: 37%
Total Cell Count [2]: 62
Population Apoptotic (%) [3]: 61%
Population Fragmented Nuclei (%) [3]: 39%
Population Healthy Nuclei (%) [3]: 34%
Population Hoechst High Intensity Objects (%) [3]: 11%
Population Membrane Permeable-Phenotype (%) [3]: 35%
Population Mitochondria Different-Phenotype (%) [3]: 47%
Population Mitotic Cells (%) [3]: 38%
Population Normal (%) [3]: 88%
Population Pyknosed Nuclei (%) [3]: 25%
Population Tubulin-Different-Phenotype (%) [3]: 23%
Total Cell Count [3]: 137
Population Apoptotic (%) [4]: 90%
Population Fragmented Nuclei (%) [4]: 17%
Population Healthy Nuclei (%) [4]: 71%
Population Hoechst High Intensity Objects (%) [4]: 4%
Population Membrane Permeable-Phenotype (%) [4]: 97%
Population Mitochondria Different-Phenotype (%) [4]: 92%
Population Mitotic Cells (%) [4]: 10%
Population Normal (%) [4]: 96%
Population Pyknosed Nuclei (%) [4]: 10%
Population Tubulin-Different-Phenotype (%) [4]: 100%
Total Cell Count [4]: 53
Population Apoptotic (%) [5]: 61%
Population Fragmented Nuclei (%) [5]: 25%
Population Healthy Nuclei (%) [5]: 51%
Population Hoechst High Intensity Objects (%) [5]: 11%
Population Membrane Permeable-Phenotype (%) [5]: 10%
Population Mitochondria Different-Phenotype (%) [5]: 22%
Population Mitotic Cells (%) [5]: 38%
Population Normal (%) [5]: 88%
Population Pyknosed Nuclei (%) [5]: 22%
Population Tubulin-Different-Phenotype (%) [5]: 65%
Total Cell Count [5]: 168
Population Apoptotic (%) [6]: 33%
Population Fragmented Nuclei (%) [6]: 21%
Population Healthy Nuclei (%) [6]: 66%
Population Hoechst High Intensity Objects (%) [6]: 7%
Population Membrane Permeable-Phenotype (%) [6]: 11%
Population Mitochondria Different-Phenotype (%) [6]: 58%
Population Mitotic Cells (%) [6]: 66%
Population Normal (%) [6]: 92%
Population Pyknosed Nuclei (%) [6]: 11%
Population Tubulin-Different-Phenotype (%) [6]: 35%
Total Cell Count [6]: 57
Population Apoptotic (%) [7]: 79%
Population Fragmented Nuclei (%) [7]: 40%
Population Healthy Nuclei (%) [7]: 37%
Population Hoechst High Intensity Objects (%) [7]: 12%
Population Membrane Permeable-Phenotype (%) [7]: 21%
Population Mitochondria Different-Phenotype (%) [7]: 71%
Population Mitotic Cells (%) [7]: 20%
Population Normal (%) [7]: 87%
Population Pyknosed Nuclei (%) [7]: 21%
Population Tubulin-Different-Phenotype (%) [7]: 23%
Total Cell Count [7]: 127
Population Apoptotic (%) [8]: 100%
Population Fragmented Nuclei (%) [8]: 17%
Population Healthy Nuclei (%) [8]: 56%
Population Hoechst High Intensity Objects (%) [8]: 11%
Population Membrane Permeable-Phenotype (%) [8]: 91%
Population Mitochondria Different-Phenotype (%) [8]: 94%
Population Mitotic Cells (%) [8]: 0%
Population Normal (%) [8]: 88%
Population Pyknosed Nuclei (%) [8]: 27%
Population Tubulin-Different-Phenotype (%) [8]: 98%
Total Cell Count [8]: 55
Population Apoptotic (%) [9]: 70%
Population Fragmented Nuclei (%) [9]: 30%
Population Healthy Nuclei (%) [9]: 57%
Population Hoechst High Intensity Objects (%) [9]: 14%
Population Membrane Permeable-Phenotype (%) [9]: 14%
Population Mitochondria Different-Phenotype (%) [9]: 13%
Population Mitotic Cells (%) [9]: 29%
Population Normal (%) [9]: 85%
Population Pyknosed Nuclei (%) [9]: 12%
Population Tubulin-Different-Phenotype (%) [9]: 49%
Total Cell Count [9]: 163
Population Apoptotic (%) [10]: 60%
Population Fragmented Nuclei (%) [10]: 29%
Population Healthy Nuclei (%) [10]: 67%
Population Hoechst High Intensity Objects (%) [10]: 7%
Population Membrane Permeable-Phenotype (%) [10]: 4%
Population Mitochondria Different-Phenotype (%) [10]: 1%
Population Mitotic Cells (%) [10]: 40%
Population Normal (%) [10]: 92%
Population Pyknosed Nuclei (%) [10]: 3%
Population Tubulin-Different-Phenotype (%) [10]: 55%
Total Cell Count [10]: 154
Population Apoptotic (%) [11]: 78%
Population Fragmented Nuclei (%) [11]: 69%
Population Healthy Nuclei (%) [11]: 24%
Population Hoechst High Intensity Objects (%) [11]: 10%
Population Membrane Permeable-Phenotype (%) [11]: 14%
Population Mitochondria Different-Phenotype (%) [11]: 46%
Population Mitotic Cells (%) [11]: 21%
Population Normal (%) [11]: 89%
Population Pyknosed Nuclei (%) [11]: 6%
Population Tubulin-Different-Phenotype (%) [11]: 48%
Total Cell Count [11]: 232
Population Apoptotic (%) [12]: 50%
Population Fragmented Nuclei (%) [12]: 66%
Population Healthy Nuclei (%) [12]: 29%
Population Hoechst High Intensity Objects (%) [12]: 9%
Population Membrane Permeable-Phenotype (%) [12]: 21%
Population Mitochondria Different-Phenotype (%) [12]: 65%
Population Mitotic Cells (%) [12]: 50%
Population Normal (%) [12]: 90%
Population Pyknosed Nuclei (%) [12]: 3%
Population Tubulin-Different-Phenotype (%) [12]: 55%
Total Cell Count [12]: 175

From ChEMBL document CHEMBL4689842, “EUbOPEN Chemogenomics Library wave 1” (2021)
